Measurements: ChEMBL document CHEMBL1147262, “Cytotoxic constituents of Aspergillus terreus from the rhizosphere of Opuntia versicolor of the Sonoran Desert” (J Nat Prod, 2003)
Active and inactive are the calls of the source. No cut-off for these calls is given here.

Key:
NCI-H460 [1] = experiment: Cytotoxicity against human NCI-H460 cells after 48 hrs by MTT assay; type: functional, cell-based; settings: NCI-H460, 48 h
In short: (§1)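 MCF-7, NCI-H460 and SF-268 cells were exposed to serial dilutions for 48 h in RPMI 1640 with 10% fetal bovine serum. Viability was read by MTT colorimetric assay, and IC50 was taken as the concentration giving 50% inhibition of proliferation/survival.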

MCF7 [2] = experiment: Cytotoxicity against human MCF7 cells after 48 hrs by MTT assay; type: functional, cell-based; settings: MCF7, 48 h; in short: as §1
SF-268 [3] = experiment: Cytotoxicity against human SF268 cells after 48 hrs by MTT assay; type: functional, cell-based; settings: SF-268, 48 h; in short: as §1
NCI-H460 [4] = experiment: Cell cycle arrest in human NCI-H460 cells assessed as accumulation at G1 phase at 10 ug/mL by flow cytometry; type: functional
In short: (§2)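 NCI-H460 cells taken at 75-85% confluency, seeded at 2.5 × 10^5 cells per 60 mm dish and left to reattach overnight. Treated overnight in complete RPMI 1640 at 10 µg/mL final (test agents) or 0.1 µM final (positive control), with DMSO ≤0.1 vol %. Harvested by trypsin, PBS-rinsed, resuspended in Krishan's buffer, then DNA-content flow cytometry gave G1/S/G2/M percentages.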

NCI-H460 [5] = experiment: Cell cycle arrest in human NCI-H460 cells assessed as accumulation at S phase at 10 ug/mL by flow cytometry; type: functional; in short: as §2
NCI-H460 [6] = experiment: Cell cycle arrest in human NCI-H460 cells assessed as accumulation at G2/M phase at 10 ug/mL by flow cytometry; type: functional; in short: as §2
NCI-H460 [7] = experiment: Cell cycle arrest in human NCI-H460 cells assessed as accumulation at G1 phase at 0.1 uM by flow cytometry; type: functional; in short: as §2
NCI-H460 [8] = experiment: Cell cycle arrest in human NCI-H460 cells assessed as accumulation at S phase at 0.1 uM by flow cytometry; type: functional; in short: as §2
NCI-H460 [9] = experiment: Cell cycle arrest in human NCI-H460 cells assessed as accumulation at G2/M phase at 0.1 uM by flow cytometry; type: functional; in short: as §2
NCI-H460 [10] = experiment: Cytotoxicity against human NCI-H460 cells at 10 ug/mL after 48 hrs by MTT assay; type: functional, cell-based
MCF7 [11] = experiment: Cytotoxicity against human MCF7 cells at 10 ug/mL after 48 hrs by MTT assay; type: functional, cell-based
SF-268 [12] = experiment: Cytotoxicity against human SF268 cells at 10 ug/mL after 48 hrs by MTT assay; type: functional, cell-based
NCI-H460 [13] = experiment: Cell cycle arrest in human NCI-H460 cells assessed as accumulation at S phase at 3 uM by flow cytometry
NCI-H460 [14] = experiment: Cell cycle arrest in human NCI-H460 cells assessed as accumulation at G1 phase at 3 uM by flow cytometry
NCI-H460 [15] = experiment: Cell cycle arrest in human NCI-H460 cells assessed as accumulation at G2/M phase at 3 uM by flow cytometry

Structure (SMILES) | IC50 (NCI-H460 [1]) | IC50 (MCF7 [2]) | IC50 (SF-268 [3]) | other results
C=CC(C)(C)c1[nH]c2ccccc2c1C1=C(OC)C(=O)C(c2c[nH]c3ccccc23)=C(OC)C1=O | 24.2 µM | 4.1 µM | 25.7 µM | 
C=C1C(=O)C[C@H]2[C@@H]3CC[C@H](C(=O)OC)[C@]12CC3(C)C | 9.4 µM | 16.7 µM | 10.2 µM | 
COC[C@H]1C(=O)C[C@H]2[C@@H]3CC[C@H](C(=O)O)[C@]12CC3(C)C | 19.4 µM | 20.6 µM | 21.4 µM | Activity (NCI-H460 [4]): 44.3%; Activity (NCI-H460 [5]): 21.4%; Activity (NCI-H460 [6]): 34.3%
COC1=C(c2ccccc2)C(=O)C(OC)=C(c2ccccc2)C1=O [BETULINAN A] | 58.4 µM | 8.7 µM | 28 µM | 
C=C1C(=O)C[C@H]2[C@@H]3CC[C@H](C(=O)O)[C@]12CC3(C)C | 10.6 µM | 24.1 µM | 14.7 µM | Activity (NCI-H460 [4]): 40.7%; Activity (NCI-H460 [5]): 16%; Activity (NCI-H460 [6]): 43.7%
CC1(C)C[C@]23[C@@H]4COC(=O)[C@H]2CC[C@H]1[C@@H]3CC4=O [QUADRONE] | 12.4 µM | 14.3 µM | 16.9 µM | Activity (NCI-H460 [4]): 38.8%; Activity (NCI-H460 [5]): 6.3%; Activity (NCI-H460 [6]): 54.8%
CC(=O)O[C@H]1C(=O)[C@@]2(C)[C@H]([C@H](OC(=O)c3ccccc3)[C@]3(O)C[C@H](OC(=O)[C@H](O)[C@@H](NC(=O)c4ccccc4)c4ccccc4)C(C)=C1C3(C)C)[C@]1(OC(C)=O)CO[C@@H]1C[C@@H]2O [PACLITAXEL] |  | 0.0112 µM |  | Activity (NCI-H460 [7]): 15.5%; Activity (NCI-H460 [8]): 14%; Activity (NCI-H460 [9]): 70.5%
COC(=O)C1(c2c[nH]c3ccccc23)C(=O)C(OC)=C(c2c[nH]c3ccccc23)C1=O (stereo unspecified) [ASTERREDIONE] | 17.4 µM | 25.2 µM | 20.7 µM | 
COC1=C(c2c[nH]c3ccccc23)C(=O)C(OC)=C(c2c[nH]c3ccccc23)C1=O [ASTERRIQUINONE D] | 19.9 µM | 17.7 µM | 15.8 µM | 
CC1(C)C[C@]23[C@@H](C(=O)O)CC[C@H]1[C@@H]2CC(=O)[C@@H]3CO | 14.5 µM | 16.5 µM | 7.8 µM | 
CC1C(=O)C[C@H]2[C@@H]3CC[C@H](C(=O)O)[C@]12CC3(C)C (stereo partly specified) |  |  |  | Activity (NCI-H460 [10]): inactive; Activity (MCF7 [11]): inactive; Activity (SF-268 [12]): inactive
COC(=O)Nc1nc2cc(C(=O)c3cccs3)ccc2[nH]1 [NOCODAZOLE] |  |  |  | Activity (NCI-H460 [13]): 6.9%; Activity (NCI-H460 [14]): 13%; Activity (NCI-H460 [15]): 80.1%
